Consider six molecules from ChEMBL document CHEMBL3098054, “The synthesis of novel taxoids for oral administration” (Bioorg Med Chem, 2014).

pIC50: −log10 of the molar value.

One data set deals with HeLa. Nature of the data set: Cytotoxicity against human HeLa cells at 1 uM after 72 hrs by MTT assay. Type of data set: functional. Conditions: read-out: GI. The gist of the method: (§1)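 Cells plated at 2000–5000/well, attached overnight at 37 °C. DMSO stocks (100 mM) serially diluted in medium to a final 1 µM, tested in duplicate wells. Exposure 72 h at 37 °C, 5% CO₂. MTT (5 mg/mL, 10 µL) added for 4 h. Lysis in 10% SDS / 5% isopropanol / 0.012 N HCl, then OD read at 580–680 nm.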
(In general: Tetrazolium dyes change colour on reduction, which living cells bring about.)

Data set [1] deals with MCF7. Nature of the data set: Cytotoxicity against human MCF7 cells after 72 hrs by MTT assay. Type of data set: functional, cell-based. Conditions: MCF7, 72 h. The gist of the method:
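MCF-7 cells exposed to compound for 72 h and read by MTT. At least six replicate wells per assay, run on three separate occasions. IC₅₀ given as mean with standard deviation.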

Data set [2] is described as follows: Apparent permeability from basolateral to apical side in human Caco2 cells at 10 uM after 90 mins by LC-MS/MS analysis. Type of data set: ADME, cell-based, Caco-2. Conditions: Caco-2. A general note: Caco-2 monolayers are a common model of the intestinal barrier.
Data set [3] is described as follows: Apparent permeability from apical to basolateral side in human Caco2 cells at 10 uM after 90 mins by LC-MS/MS analysis. Conditions: Caco-2. Type of data set: ADME, cell-based, Caco-2.
The subject of another data set is DU-145. Nature of the data set: Cytotoxicity against human DU145 cells at 1 uM after 72 hrs by MTT assay. Conditions: DU-145, 72 h, read-out: GI. It counts as functional. In outline:
as §1

The subject of a further data set is A2780. Nature of the data set: Cytotoxicity against human A2780 cells at 1 uM after 72 hrs by MTT assay. Conditions: A2780, 72 h, read-out: GI. Type of data set: functional. In outline:
as §1

Another data set concerns HL-60. Nature of the data set: Cytotoxicity against human HL60 cells at 1 uM after 72 hrs by MTT assay. Type of data set: functional. Conditions: HL-60, 72 h, read-out: GI. In outline: as §1
Data set [4] has as its system MCF7. Nature of the data set: Cytotoxicity against human MCF7 cells at 1 uM after 72 hrs by MTT assay. Type of data set: functional. Conditions: MCF7, 72 h, read-out: GI. In outline:
as §1

In a further data set the test system is NCI-H460. Nature of the data set: Cytotoxicity against human NCI-H460 cells at 1 uM after 72 hrs by MTT assay. It counts as functional. Conditions: NCI-H460, 72 h, read-out: GI. In outline: as §1
The next data set has as its system A-375. Nature of the data set: Cytotoxicity against human A375 cells at 1 uM after 72 hrs by MTT assay. Type of data set: functional. Conditions: A-375, 72 h, read-out: GI. The gist of the method:
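Cells plated at 2000–5000/well, attached overnight at 37 °C. DMSO stocks (100 mM) serially diluted in medium to a final 1 µM, tested in duplicate wells. MTT (5 mg/mL, 10 µL) added for 4 h. Lysis in 10% SDS / 5% isopropanol / 0.012 N HCl, then OD read at 580–680 nm.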

In the next data set the test system is HT-29. Nature of the data set: Cytotoxicity against human HT-29 cells at 1 uM after 72 hrs by MTT assay. Conditions: HT-29, 72 h, read-out: GI. It counts as functional. In outline: as §1

The pIC50 is −log10 of the IC50, conventionally taken in molar units. In general, Papp B→A refers to how fast a substance crosses the layer from the basolateral side. As usually defined, the Papp A→B is the apparent permeability from the apical to the basolateral side of a cell layer. As for `COC(=O)O[C@H]1C(=O)[C@]2(C)[C@@H](OC)C[C@H]3OC[C@@]3(OC(C)=O)[C@H]2[C@H](OC(=O)c2ccccc2)[C@]2(O)C[C@H](OC(=O)[C@H](O)[C@H](CC(C)C)NC(=O)OC(C)(C)C)C(C)=C1C2(C)C`, the inhibition of growth at 1 µM in the data set with HeLa came to 99.7%. In addition, the pIC50 in the data set on MCF7 [1] is 8.54. For the same molecule, in data set [2], the basolateral-to-apical permeability (Papp B→A) at 1.5 h, 10 µM was 33.3 ×10⁻⁶ cm/s. In [3], the apical-to-basolateral permeability (Papp A→B) at 1.5 h, 10 µM is 8.87 ×10⁻⁶ cm/s.
As for `CO[C@H]1C(=O)[C@]2(C)[C@@H](OC(=O)N(C)C)C[C@H]3OC[C@@]3(OC(C)=O)[C@H]2[C@H](OC(=O)c2ccccc2)[C@]2(O)C[C@H](OC(=O)[C@H](O)[C@@H](NC(=O)c3ccccc3)c3ccccc3)C(C)=C1C2(C)C`, the inhibition of growth at 1 µM in the data set with HeLa was 103%; in the data set with DU-145, 85.8%; with A2780 it was 95.6%; in the data set on HL-60, 97.8%; with MCF7 [4], 90.8%; in the data set on NCI-H460, 87.7%. For the same molecule, the inhibition of growth at 1 µM with A-375 amounted to 88.4%; in the data set on HT-29, 89.4%. Also, the pIC50 in the data set on MCF7 [1] was 7.19. In addition, the Papp A→B at 1.5 h, 10 µM in data set [3] was determined as 3.27 ×10⁻⁶ cm/s.
As to `COC(=O)O[C@H]1C[C@H]2OC[C@@]2(OC(C)=O)[C@H]2[C@H](OC(=O)c3ccccc3)[C@]3(O)C[C@H](OC(=O)[C@H](O)[C@H](CC(C)C)NC(=O)OC(C)(C)C)C(C)=C([C@@H](OC)C(=O)[C@]12C)C3(C)C`, the inhibition of growth at 1 µM in the data set with HeLa came out at 100%. This molecule also gave a pIC50 in the data set with MCF7 [1] of 8.55. In addition, the basolateral-to-apical permeability (Papp B→A) at 1.5 h, 10 µM in [2] came to 36.4 ×10⁻⁶ cm/s. Moreover, the Papp A→B at 1.5 h, 10 µM in data set [3] worked out at 7.16 ×10⁻⁶ cm/s.
For `CO[C@H]1C(=O)[C@]2(C)[C@@H](OC)C[C@H]3OC[C@@]3(OC(C)=O)[C@H]2[C@H](OC(=O)c2ccccc2)[C@]23OC(=O)O[C@H]2[C@H](OC(=O)[C@H](O)[C@@H](NC(=O)c2ccccc2)c2ccccc2)C(C)=C1C3(C)C`, the inhibition of growth at 1 µM in the data set on HeLa was 101%; with DU-145 it was 87.8%; in the data set with A2780 it was 96.7%; in the data set with HL-60 it was 96.6%; in the data set on MCF7 [4], 96%; in the data set on NCI-H460, 87.9%. For the same molecule, the figures for the inhibition of growth at 1 µM with A-375 and in the data set on HT-29 were 90.8% and 89.4%, respectively. Also, the pIC50 in the data set with MCF7 [1] is 8.16. For the same molecule, in data set [3], the Papp A→B at 1.5 h, 10 µM amounted to 1.48 ×10⁻⁶ cm/s.
`CO[C@H]1C(=O)[C@]2(C)[C@@H](OC(=O)N(C)C)C[C@H]3OC[C@@]3(OC(C)=O)[C@H]2[C@H](OC(=O)c2ccccc2)[C@]23OC(=O)O[C@H]2[C@H](OC(=O)[C@H](O)[C@@H](NC(=O)OC(C)(C)C)c2ccccc2)C(C)=C1C3(C)C`: the inhibition of growth at 1 µM in the data set on HeLa was found to be 100%; in the data set with DU-145 it was 90.7%; in the data set with A2780, 95.9%; with HL-60, 97.5%; in the data set on MCF7 [4], 84.7%; with NCI-H460, 86.2%. In addition, the inhibition of growth at 1 µM with A-375 is 93.1%; with HT-29, 87.4%. The molecule further had a pIC50 with MCF7 [1] of 7.81. In addition, the Papp A→B at 1.5 h, 10 µM in data set [3] was less than 1.67 ×10⁻⁶ cm/s.
Regarding `CO[C@H]1C(=O)[C@]2(C)[C@@H](OC)C[C@H]3OC[C@@]3(OC(C)=O)[C@H]2[C@H](OC(=O)c2ccccc2)[C@]2(O)C[C@H](OC(=O)[C@H](O)[C@@H](NC(=O)OC(C)(C)C)c3ccccc3)C(C)=C1C2(C)C` [CABAZITAXEL], the inhibition of growth at 1 µM with HeLa is 98.2%; with DU-145 it was 83.1%; in the data set on A2780 it was 93.8%; in the data set on HL-60, 97.8%; with MCF7 [4] it was 88.5%; in the data set with NCI-H460, 79.8%. Moreover, the inhibition of growth at 1 µM amounted to 97% with A-375 and 87.2% in the data set with HT-29. Also, in [3], the Papp A→B at 1.5 h, 10 µM was found to be 3.73 ×10⁻⁶ cm/s.
